Experimental data: EPA's CvTdb concentration-time database
Values belong to the compound of their own block, whether it stands above or below them.

What was measured:
[1] = system: Rat; assay: concentration in plasma after dosing; settings: dosed: Wyeth-14643, 5.0 mg/kg, oral, Male, Sprague-Dawley
[2] = system: Rat; assay: concentration in plasma after dosing; settings: 2 h; dosed: Wyeth-14643; 2.0 mg/kg; oral; Male; Sprague-Dawley
[3] = system: Rat; assay: concentration in plasma after dosing; settings: dosed: Wyeth-14643, 2.0 mg/kg, iv, Male, Sprague-Dawley
[4] = system: Rat; assay: concentration in plasma after dosing; settings: dosed: Wyeth-14643, 2.0 mg/kg, oral, Male, Sprague-Dawley
[5] = system: Rat; assay: concentration in plasma after dosing; settings: 3 h; dosed: Wyeth-14643; 1.0 mg/kg; oral; Male; Sprague-Dawley
[6] = system: Rat; assay: concentration in thymus after dosing; settings: 5 h; dosed: Bis 2-Chloroethoxy Methane; 20 mg/kg; iv; Female; F344
[7] = system: Rat; assay: concentration in liver after dosing; settings: 20 min; dosed: Bis 2-Chloroethoxy Methane; 20 mg/kg; iv; Male; F344
[8] = system: Rat; assay: concentration in heart after dosing; settings: 5 h; dosed: Bis 2-Chloroethoxy Methane; 20 mg/kg; iv; Male; F344
[9] = system: Rat; assay: concentration in thymus after dosing; settings: 7 h; dosed: Bis 2-Chloroethoxy Methane; 20 mg/kg; iv; Male; F344
[10] = system: Rat; assay: concentration in plasma after dosing; settings: dosed: Fluorotelomer alcohol 8+2, 12 mg/kg, iv, Male, F344
[11] = system: Rat; assay: concentration in liver after dosing; settings: 3 h; dosed: Fluorotelomer alcohol 8+2; 80 mg/kg; oral; Female; Harlan Sprague Dawley
[12] = system: Rat; assay: concentration in liver after dosing; settings: 1 h; dosed: Fluorotelomer alcohol 8+2; 24 mg/kg; oral; Male; Harlan Sprague Dawley
[13] = system: Rat; assay: concentration in kidney after dosing; settings: 3 h; dosed: Fluorotelomer alcohol 8+2; 24 mg/kg; oral; Male; Harlan Sprague Dawley
[14] = system: Rat; assay: concentration in brain after dosing; settings: 6 h; dosed: Fluorotelomer alcohol 8+2; 80 mg/kg; oral; Female; Harlan Sprague Dawley
[15] = system: Rat; assay: concentration in plasma after dosing; settings: 40 min; dosed: Di-n-butyl phthalate; 50 mg/kg; oral; Male; Sprague-Dawley
[16] = system: Rat; assay: concentration in plasma after dosing; settings: dosed: Perfluorodecanoic acid, 2 mg/kg, iv, Male, F344
[17] = system: Rat; assay: concentration in plasma after dosing; settings: dosed: Perfluorodecanoic acid, 2 mg/kg, iv, Male, F344; remark: listed apart in the source
[18] = system: Rat; assay: concentration in plasma after dosing; settings: dosed: Perfluorodecanoic acid, 2 mg/kg, oral, Male, Harlan Sprague Dawley
[19] = system: Rat; assay: concentration in plasma after dosing; settings: 3 h; dosed: Primidone; 80 mg/kg; oral; Male; F344
[20] = system: Rat; assay: concentration in plasma after dosing; settings: 22 h; dosed: Primidone; 30 mg/kg; oral; Male; F344
[21] = system: Rat; assay: concentration in plasma after dosing; settings: 3 h; dosed: Primidone; 130 mg/kg; oral; Male; Harlan Sprague Dawley
[22] = system: Rat; assay: concentration in liver after dosing; settings: 3 h; dosed: Thiodiglycolic Acid; 20 mg/kg; iv; Female; Harlan Sprague Dawley
[23] = system: Rat; assay: concentration in plasma after dosing; settings: 1 h; dosed: Thiodiglycolic Acid; 20 mg/kg; iv; Female; Harlan Sprague Dawley
[24] = system: Rat; assay: concentration in thymus after dosing; settings: 1 h; dosed: Thiodiglycolic Acid; 20 mg/kg; iv; Male; Harlan Sprague Dawley
[25] = system: Rat; assay: concentration in heart after dosing; settings: 20 min; dosed: Thiodiglycolic Acid; 20 mg/kg; iv; Female; F344
[26] = system: Rat; assay: concentration in liver after dosing; settings: 2 h; dosed: Thiodiglycolic Acid; 20 mg/kg; iv; Female; Harlan Sprague Dawley
[27] = system: Rat; assay: concentration in thymus after dosing; settings: 2 h; dosed: Thiodiglycolic Acid; 20 mg/kg; iv; Male; Harlan Sprague Dawley
[28] = system: Rat; assay: concentration in liver after dosing; settings: 2 h; dosed: Thiodiglycolic Acid; 20 mg/kg; iv; Female; Harlan Sprague Dawley; remark: listed apart in the source
[29] = system: Rat; assay: concentration in thymus after dosing; settings: 40 min; dosed: Thiodiglycolic Acid; 20 mg/kg; iv; Male; Harlan Sprague Dawley
[30] = system: Rat; assay: concentration in thymus after dosing; settings: 1 h; dosed: Thiodiglycolic Acid; 20 mg/kg; iv; Female; Harlan Sprague Dawley
[31] = system: Rat; assay: concentration in heart after dosing; settings: 4 h; dosed: Thiodiglycolic Acid; 20 mg/kg; iv; Female; Harlan Sprague Dawley
[32] = system: Rat; assay: concentration in thymus after dosing; settings: 6.667 h; dosed: Thiodiglycolic Acid; 20 mg/kg; iv; Female; Harlan Sprague Dawley
[33] = system: Rat; assay: concentration in plasma after dosing; settings: 40 min; dosed: dichloroacetic acid; 40 mg/kg; oral; Female; Harlan Sprague Dawley
[34] = system: Rat; assay: concentration in plasma after dosing; settings: dosed: dichloroacetic acid, 40 mg/kg, oral, Female, Harlan Sprague Dawley
[35] = system: Rat; assay: concentration in plasma after dosing; settings: 40 min; dosed: dichloroacetic acid; 100 mg/kg; oral; Male; F344
[36] = system: dog; settings: dosed: tetrachloroethylene, 142 ppm, inhalation, duration: 4 hr, male, beagle
Method in brief: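 A PubMed search, classifier screening and manual review identified published in vivo toxicokinetic studies, which together with two structured collections supplied concentration-versus-time and amount-versus-time points. Points were mostly digitised from plot screenshots with WebPlotDigitizer, otherwise copied from tables. Dose, route, subject details and medium were hand-curated from each paper, and sampling and analytical methods are those of the sources, often unreported.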

concentration in plasma ([1]; 5 min): 572 ng/mL
concentration in plasma ([1]; 8 h): 255 ng/mL
concentration in plasma [2]: 925 ng/mL
concentration in plasma ([3]; 0.5 h): 5200 ng/mL
concentration in plasma ([3]; 3 h): 338 ng/mL
concentration in plasma ([4]; 0.25 h): 912 ng/mL
concentration in plasma ([4]; 4 h): 257 ng/mL
concentration in plasma [5]: 180 ng/mL
SMILES: Cc1cccc(Nc2cc(Cl)nc(SCC(=O)O)n2)c1C

SMILES: ClCCOCOCCCl [Bis 2-Chloroethoxy Methane]
concentration in thymus [6]: 31.7 ng/g
concentration in liver [7]: 3030 ng/g
concentration in heart [8]: 42.1 ng/g
concentration in thymus [9]: 15.2 ng/g

concentration in plasma ([10]; 5 min): 3710 ng/mL
concentration in plasma ([10]; 3 h): 125 ng/mL
concentration in liver [11]: 8140 ng/g
concentration in liver [12]: 4670 ng/g
concentration in kidney [13]: 985 ng/g
concentration in brain [14]: 1090 ng/g
SMILES: OCCC(F)(F)C(F)(F)C(F)(F)C(F)(F)C(F)(F)C(F)(F)C(F)(F)C(F)(F)F [Fluorotelomer alcohol 8+2]

SMILES: CCCCOC(=O)c1ccccc1C(=O)O [Mono-n-butyl phthalate]
concentration in plasma [15]: 16800 ng/mL

SMILES: O=C(O)C(F)(F)C(F)(F)C(F)(F)C(F)(F)C(F)(F)C(F)(F)C(F)(F)C(F)(F)C(F)(F)F [Perfluorodecanoic acid]
concentration in plasma ([16]; 12 h): 5770 ng/mL
concentration in plasma ([16]; 1200 h): 860 ng/mL
concentration in plasma ([17]; 24 h): 5580 ng/mL
concentration in plasma ([17]; 1848 h): 884 ng/mL
concentration in plasma ([18]; 0.5 h): 1690 ng/mL
concentration in plasma ([18]; 24 h): 6460 ng/mL
concentration in plasma ([18]; 1848 h): 968 ng/mL

SMILES: CCC1(c2ccccc2)C(=O)NC(=O)NC1=O [Phenobarbital]
concentration in plasma [19]: 5240 ng/mL
concentration in plasma [20]: 1030 ng/mL
concentration in plasma [21]: 1210 ng/mL

SMILES: O=C(O)CSCC(=O)O [Thiodiglycolic Acid]
concentration in liver [22]: 3470 ng/g
concentration in plasma [23]: 4150 ng/mL
concentration in thymus [24]: 2310 ng/g
concentration in heart [25]: 3820 ng/g
concentration in liver [26]: 39600 ng/g
concentration in thymus [27]: 2120 ng/g
concentration in liver [28]: 25500 ng/g
concentration in thymus [29]: 3430 ng/g
concentration in thymus [30]: 3010 ng/g
concentration in heart [31]: 620 ng/g
concentration in thymus [32]: 335 ng/g

SMILES: O=C(O)C(Cl)Cl [dichloroacetic acid]
concentration in plasma [33]: 10600 ng/mL
concentration in plasma ([34]; 10 min): 3380 ng/mL
concentration in plasma ([34]; 1.5 h): 3320 ng/mL
concentration in plasma [35]: 13800 ng/mL

SMILES: O=C(O)C(Cl)(Cl)Cl [trichloroacetic acid]
amount in urine after dosing ([36]; 22 h): 8.68 mg
amount in urine after dosing ([36]; 46 h): 3 mg
amount in urine after dosing ([36]; 70 h): 1.93 mg
